# Bioassay records: PubChem BioAssay, The Scripps Research Institute Molecular Screening Center
# Jurkat tox 60K – cytotoxicity toward Jurkat cells; Jurkat E6.1 viability, ATP luminescence, 48 h; hit rate 1.2% among 56,000; inhibition, % at 4 µM; AID 463;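 active = inhibition above the mean inhibition of all tested compounds plus 3 SD, cut at about 28% in these data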
# 5-HT1A blocker – antagonists of human 5-HT1a serotonin receptor. P08908. CHO 5-HT1a Ga15 NFAT-bla reporter, antagonist mode. inhibition, % at 10 µM. hit rate 0.68% among 62,000;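 active = inhibition above the mean of all tested compounds plus 3 SD, cut at about 43% in these data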;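 also: receptor stimulated by 5-CT agonist at 100 nM near EC80; beta-lactamase reporter measured by ratiometric fluorescence of a cleavable substrate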
# 5HT1E ag – agonists of human 5-HT1E serotonin receptor; activation, % at 6 µM; hit rate 0.69% among 65,000; CHO 5-HT1E Ga15 NFAT-bla reporter, FRET; 0% DMSO wells, 100% control agonist wells; AID 574;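 active = activation above a set limit, the screen-wide mean activation plus 3 SD, cut at about 8.5% in these data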
# Target sequence (P28566 whole entry, looked up): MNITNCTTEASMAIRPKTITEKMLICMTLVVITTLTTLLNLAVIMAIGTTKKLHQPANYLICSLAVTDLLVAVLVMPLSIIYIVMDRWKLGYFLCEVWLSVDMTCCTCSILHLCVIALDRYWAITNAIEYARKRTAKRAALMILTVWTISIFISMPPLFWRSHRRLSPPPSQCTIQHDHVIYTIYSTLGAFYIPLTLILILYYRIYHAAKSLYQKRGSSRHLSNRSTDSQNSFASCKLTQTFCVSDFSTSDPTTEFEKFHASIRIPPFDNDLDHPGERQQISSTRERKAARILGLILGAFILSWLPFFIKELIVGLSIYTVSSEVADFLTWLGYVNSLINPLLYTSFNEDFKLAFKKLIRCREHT
# 5HT1E antag – blocks the human 5-HT1E serotonin receptor | CHO 5-HT1E Ga15 NFAT-bla reporter, FRET, antagonist | inhibition, % at 6 µM | hit rate 0.99% among 65,000;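 active = inhibition above a set limit, the mean inhibition across every tested compound plus 3 SD, cut at about 29% in these data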;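 also: signal is the 460 over 535 nm emission ratio of beta-lactamase substrate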
# 5HT1a ag – agonists of human 5-HT1a serotonin receptor; hit rate 0.56% among 65,000; activation, % at 10 µM; AID 567; CHO 5-HT1a Ga15 NFAT-bla reporter, FRET ratio; 0% basal, 100% maximal reference agonist; P08908;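 active = activation above the screen-wide mean activation plus 3 SD, cut at about 19% in these data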
# HEK293 NFkB inh – lowers PMA/ionomycin-induced NF-kB signal in HEK293 cells. HEK-293 NF-kB luciferase reporter, luminescence. inhibition, % at 3 µM. hit rate 0.21% among 62,000. AID 465;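 active = inhibition above the mean of all tested compounds plus 3 SD, cut at about 40% in these data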
#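 System: NF-kB luciferase reporter HEK-293 cells | Replication: Single test | Control set: DMSO vs reference inhibitor | Evaluation: % inhibition | Schedule: 1 h pretreatment, 16 h stimulation, 37 °C | Probe or stimulus: PMA with ionomycin | Compound dosing: One dose, 3 µM | Detection: Luciferase luminescence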
# Hits are given with their value; i = inactive; nt = not tested or not shown. In the library only some 3.3% were active in any assay of this set; here they are far more common.
SMILES,Jurkat tox 60K,5-HT1A blocker,5HT1E ag,5HT1E antag,5HT1a ag,HEK293 NFkB inh
CC(=O)N1CCc2cc(S(=O)(=O)CCC(=O)Nc3c(C)n(C)n(-c4ccccc4)c3=O)ccc21,i,i,i,i,i,i
c1ccc2c(c1)[nH]c1c(N3CCSCC3)ncnc12,nt,nt,i,i,i,nt
CCOC(=O)N1CCC(NC(=O)c2ccc3c(c2)sc2nc(-c4cccc(OC)c4)cn23)CC1,35,i,i,i,i,i
COc1ccccc1N1CCN(Cc2ccsc2)CC1,i,i,21,i,40,i
Cc1ccc(S(=O)(=O)NC2CCCC(C(=O)O)C2)cc1 (configuration not stated),i,i,i,i,i,i
c1ccc(Cn2nnc3c(N4CCCCCC4)ncnc32)cc1,i,i,i,i,i,i
CCOc1ccc2cc(S(=O)(=O)N3CCOCC3)ccc2c1,i,i,8.7,i,i,i
N=c1c2c(n(Cc3ccc(F)cc3)c3c1CCC3)CCC2,i,i,i,i,i,i
COc1cc(OC)c(-c2nn3c(C4CCCCC4)nnc3s2)cc1OC,i,i,i,32.8,i,i
Cc1cc(N2CCC(C(=O)NCC3CC3)CC2)nc(-c2ccccc2)n1,i,i,i,i,i,i
Cc1nn(Cc2ccccc2)c2sc(C(=O)NCc3cccnc3)cc12,i,i,i,i,38.8,i
O=C1CC(c2ccccc2)n2nc(N3C(=O)c4ccccc4C3=O)nc2N1 (configuration not stated),nt,nt,i,i,i,nt
c1ccc(Oc2ccc(-n3cnnn3)cc2)cc1,i,i,i,29,i,i
COc1ccccc1N1CCN(C(=O)CSc2ncccc2-c2nc3ccccc3[nH]2)CC1,nt,i,22,i,i,i
CCOCC(=O)N1CCc2ccccc21,i,i,i,i,23.9,i
COc1ccc(-c2cc(C(F)(F)F)nc(S(=O)(=O)CCC(=O)N3CCOCC3)n2)cc1,i,i,i,i,i,i
COc1cc(CSc2nnnn2-c2ccc(C)cc2)cc(OC)c1OC,88.8,i,i,i,i,44.3
c1cnc(Oc2ccc(-c3nnco3)cc2)cn1,i,i,i,i,i,i
O=C(Cc1n[nH]c(=O)c2ccccc12)OCC(=O)c1ccc2c(c1)OCCO2,91.4,i,i,i,i,i
O=C(Nc1ccc(-c2nc3ncccc3o2)cc1)c1ccc(Br)o1,i,i,i,62,i,i
CCCCCN=Cc1c(C)[nH]n(-c2nc3ccccc3s2)c1=O,56,i,i,i,i,i
CCCOc1ccc2nc(NC(=O)OC)[nH]c2c1,nt,nt,i,73.2,i,nt
CCCC(=O)N1CCN(c2ccc(NC(=O)c3cc4ccccc4o3)cc2Cl)CC1,i,i,i,44.4,i,i
O=C(CSc1ncccc1-c1nc2ccccc2[nH]1)N1CCN(c2ccccc2F)CC1,i,i,8.7,i,i,i
CCCn1c(Sc2nnnn2-c2ccccc2)n[nH]c1=O,i,i,i,i,i,i
SMILES,Jurkat tox 60K,5-HT1A blocker,5HT1E ag,5HT1E antag,5HT1a ag,HEK293 NFkB inh
COC(=O)c1cc(OC)c(OC)cc1NC(=O)C1CCC(=O)N1S(=O)(=O)c1ccc(C)cc1 (configuration not stated),i,i,i,36,i,i
O=C(Nc1ccn(-c2ccccc2)n1)c1ccc(S(=O)(=O)N2CCCCCC2)cc1,33.6,i,i,i,i,i
COc1cc2c(cc1OC)C1=C(C#N)CCC(=O)N1CC2,i,i,i,49,i,i
CCNc1ccc(C(=O)OCC)cc1NC(=O)c1cccc(N(C)C)c1,nt,i,i,44.5,i,41.6
CS(=O)(=O)Nc1ccc(S(=O)(=O)Nc2nccs2)cc1,i,i,10,i,i,i
COc1ccc(N(C)S(=O)(=O)c2cccc(C(=O)NC3=NCCS3)c2)cc1,nt,i,i,i,i,i
CCOC(=O)C1=C(N)n2c(s/c(=C\c3cccnc3)c2=O)=C(C#N)C1c1cccnc1 (configuration not stated),i,i,18.7,i,i,i
COCCNC(=O)CSc1nc2ccccc2c(=O)n1CCCC(=O)NCc1ccccc1,nt,i,i,i,26.4,i
CCOc1ccc(C2C=C(c3ccc(C)cc3)Nc3nnnn32)cc1 (configuration not stated),i,i,i,i,i,i
O=C(O)CCC(=O)Nc1nnc(C(F)(F)F)s1,i,i,i,i,i,i
CN1CCN2c3ccccc3Cc3ccccc3C2C1 (configuration not stated),nt,nt,86,i,i,nt
COc1cc(C(=O)N2CCN(c3ccc(C)cc3C)CC2)cc(OC)c1OC,91,i,i,i,i,i
COc1ccc(N=c2oc3cc(O)ccc3cc2C(=O)NCC2CCCO2)c(OC)c1 (configuration not stated),i,i,18.8,i,70.4,i
COc1cccc2sc(Nc3nnc(-c4cccs4)o3)nc12,47,46,i,i,i,i
CCOC(=O)Nc1ccc2c(c1)N(C(=O)CCN(C)C)c1ccccc1S2,i,45.6,i,i,i,i
CCCCOc1ccc(C(=O)Nc2ccc(N3CCN(C)CC3)cc2)cc1,i,i,15,i,i,i
CCOC(=O)Nc1ccc2c(c1)N(C(=O)OC)c1ccccc1CC2,65.9,i,i,i,i,i
COc1cc2c(cc1OC)CN(S(C)(=O)=O)CC2,i,i,i,i,i,i
COc1ccc(N2CCN(C(c3ccccc3OC)c3nnnn3C3CCCC3)CC2)cc1 (configuration not stated),i,i,i,i,i,i
O=C1C(=O)N(CCCN2CCOCC2)C(c2ccccn2)/C1=C(\O)c1ccc2c(c1)OCCO2 (configuration not stated),i,i,i,i,i,i
O=c1cc(CN2CCN(c3ccccc3)CC2)c2cc(O)c(-c3ccccc3)cc2o1,i,i,i,i,i,i
CN1CCN(C(=O)c2ccc3c(c2)N(Cc2cccc(Cl)c2)C(=O)c2ccccc2S3=O)CC1 (configuration not stated),i,i,15,i,i,i
O=C(Cn1nnc(-c2ccccc2F)n1)Nc1ccc(S(=O)(=O)NC2CCCC2)cc1,i,i,i,i,i,i
CC(=O)c1sc(NC(=O)C=C(C)C)nc1C,i,i,i,i,i,i
Cc1cc(C)nc(NCCCc2ccccc2)n1,i,i,i,i,i,i
SMILES,Jurkat tox 60K,5-HT1A blocker,5HT1E ag,5HT1E antag,5HT1a ag,HEK293 NFkB inh
CCCCn1c2c(c(=N)c3c1CCC3)CCC2,69,i,i,i,i,i
Cc1ccccc1CS(=O)(=O)CCC(=O)N1CCN(c2ccc(N3CCOCC3)nn2)CC1,nt,i,i,i,i,i
COc1ccc(CN2CCCC(C(=O)N3CCCC3)C2)cc1 (configuration not stated),i,i,i,i,i,i
c1cc2c(cc1C1=Nn3c(nnc3C3CCCCC3)SC1)OCO2,nt,nt,i,31.5,i,nt
CCn1nnnc1SCC(=O)Nc1cc(OC)cc(OC)c1,i,i,i,i,i,i
CC(C)CC(c1nnnn1Cc1ccco1)N1CCN(c2cccc(Cl)c2)CC1 (configuration not stated),i,46,i,i,i,i
O=C(CSc1ccc2nnc(-c3ccccc3)n2n1)N1CCCCC1,i,i,i,i,i,i
CC(C)=CCC(C)(C)CNC(=O)NC1CCCCC1,nt,nt,i,99.1,i,nt
